# Experimental data taken from ChEMBL document CHEMBL1240415, “Design, synthesis and antimicrobial activities of some new quinoline derivatives carrying 1,2,3-triazole moiety” (2010).
# How the values were obtained:
# Assay type in all cases: functional
# [1] = tested on: Aspergillus flavus; assay: Antifungal activity against Aspergillus flavus NCIM 524 after 3 to 4 days by serial plate dilution method; conditions: for MIC: Aspergillus flavus, NCIM 524
# Procedure, shortened: (§1)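 Sabouraud agar made from peptone, glucose and agar in water, pH 5.7. Fungal spores suspended in normal saline and used to lawn the plates, which were dried 1 h at 37 °C. Wells punched and compounds added in DMSO, with a DMSO solvent control. Triplicate plates held at 37 °C for 3–4 days. Read-out is inhibition zone diameter.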
# [2] = tested on: Talaromyces marneffei; assay: Antifungal activity against recultured Penicillium marneffei after 3 to 4 days by serial plate dilution method; conditions: for MIC: Talaromyces marneffei; procedure, shortened: as §1
# [3] = tested on: Aspergillus fumigatus; assay: Antifungal activity against Aspergillus fumigatus NCIM 902 after 3 to 4 days by serial plate dilution method; conditions: for MIC: Aspergillus fumigatus, NCIM 902; procedure, shortened: as §1
# [4] = tested on: Staphylococcus aureus; assay: Antibacterial activity against Staphylococcus aureus ATTC 25923 after 3 to 4 days by serial plate dilution method; conditions: for MIC: Staphylococcus aureus, ATTC 25923
# Procedure, shortened: (§2)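 Serial dilutions in Mueller-Hinton broth in tubes, pH adjusted to 5.0 with phosphate buffer. Inoculated with a standardized bacterial suspension and incubated 16–18 h at 37 °C. MIC is the lowest concentration with no visible growth, tested over 6.25–100 µg/mL. Zones come from an agar well diffusion assay: compounds in DMSO are added to wells in seeded agar, DMSO control, triplicate plates, 37 °C for 3–4 days, inhibition zone diameter in mm.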
# [5] = tested on: Pseudomonas aeruginosa; assay: Antibacterial activity against Pseudomonas aeruginosa ATCC 27853 after 3 to 4 days by serial plate dilution method; conditions: for MIC: Pseudomonas aeruginosa, ATCC 27853; procedure, shortened: as §2
# [6] = tested on: Trichophyton mentagrophytes; assay: Antifungal activity against recultured Trichophyton mentagrophytes after 3 to 4 days by serial plate dilution method; conditions: for MIC: Trichophyton mentagrophytes; procedure, shortened: as §1
# [7] = tested on: Streptococcus pyogenes; assay: Antibacterial activity against Streptococcus pyogenes after 3 to 4 days by serial plate dilution method; conditions: for MIC: Streptococcus pyogenes; procedure, shortened: as §2
# [8] = tested on: Klebsiella pneumoniae; assay: Antibacterial activity against recultured Klebsiella pneumoniae after 3 to 4 days by serial plate dilution method; conditions: for MIC: Klebsiella pneumoniae; procedure, shortened: as §2
# [9] = tested on: Escherichia coli; assay: Antibacterial activity against Escherichia coli ATTC 25922 after 3 to 4 days by serial plate dilution method; conditions: for MIC: Escherichia coli, ATTC 25922; procedure, shortened: as §2
# [10] = tested on: Candida albicans; assay: Antifungal activity against Candida albicans after 3 to 4 days by serial plate dilution method; conditions: for MIC: Candida albicans; procedure, shortened: as §1
MIC [1],MIC [2],MIC [3],MIC [4],MIC [5],MIC [6],MIC [7],MIC [8],MIC [9],MIC [10],Structure (SMILES),diameter of the inhibition zone (DIZ) [1],diameter of the inhibition zone (DIZ) [2],diameter of the inhibition zone (DIZ) [3],diameter of the inhibition zone (DIZ) [4],diameter of the inhibition zone (DIZ) [5],diameter of the inhibition zone (DIZ) [6],diameter of the inhibition zone (DIZ) [7],diameter of the inhibition zone (DIZ) [8],diameter of the inhibition zone (DIZ) [9],diameter of the inhibition zone (DIZ) [10]
12.5 µg/mL,25 µg/mL,12.5 µg/mL,50 µg/mL,50 µg/mL,12.5 µg/mL,50 µg/mL,50 µg/mL,50 µg/mL,12.5 µg/mL,COc1ccc2nc(C)cc(-n3cc(CN4CCN(c5ccc(C)cc5)CC4)nn3)c2c1,12 mm,<10 mm,10 mm,<10 mm,<10 mm,12 mm,<10 mm,<10 mm,<10 mm,12 mm
6.25 µg/mL,6.25 µg/mL,6.25 µg/mL,12.5 µg/mL,6.25 µg/mL,6.25 µg/mL,6.25 µg/mL,6.25 µg/mL,12.5 µg/mL,6.25 µg/mL,COc1ccc2nc(C)cc(-n3cc(CN4CCN(c5ccccc5F)CC4)nn3)c2c1,10 mm,12 mm,12 mm,10 mm,10 mm,10 mm,14 mm,10 mm,10 mm,10 mm
